{"source": "paper PMC7933111", "about": "(ACS chemical neuroscience, 2021)", "key": {"C57BL/6 wild-type mice": {"system": "C57BL/6 wild-type mice", "assay": "Head-twitch response", "assay_type": "in vivo, mouse", "conditions": "for effect of antagonist pretreatment on HTR in mice administered 1-NP or 2-NP: 5-HT1AR antagonist WAY100635 or 5-HT2CR antagonist SB-242084 pretreatment; for HTR counts vs vehicle: 5 mg/kg, first 30 min postinjection, wild-type"}, "5-HT2AR [1]": {"target": "T1, 5-HT2AR (Homo sapiens, UniProt P28223)", "T1 sequence (P28223 whole entry)": "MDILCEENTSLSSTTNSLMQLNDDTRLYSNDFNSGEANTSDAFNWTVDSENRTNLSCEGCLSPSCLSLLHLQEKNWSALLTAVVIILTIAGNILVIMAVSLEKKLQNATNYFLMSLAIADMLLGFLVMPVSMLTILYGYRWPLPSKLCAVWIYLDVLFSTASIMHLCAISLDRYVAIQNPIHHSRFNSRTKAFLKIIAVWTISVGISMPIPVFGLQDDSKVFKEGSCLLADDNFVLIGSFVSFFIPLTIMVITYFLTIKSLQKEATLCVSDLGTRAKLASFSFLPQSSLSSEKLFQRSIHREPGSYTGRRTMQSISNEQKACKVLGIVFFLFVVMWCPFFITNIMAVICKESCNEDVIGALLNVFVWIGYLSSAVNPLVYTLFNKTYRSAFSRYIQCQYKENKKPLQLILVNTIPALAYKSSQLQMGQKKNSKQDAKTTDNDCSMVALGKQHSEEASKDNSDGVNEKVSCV", "assay_type": "binding"}, "5-HT2AR [2]": {"target": "T1, 5-HT2AR", "assay": "Intracellular Ca2+ mobilization", "assay_type": "cell-based", "conditions": "for Emax: HEK293, read-out: Emax (Ca2+ mobilization)"}, "mice [3]": {"system": "mice", "assay": "GI effect of 5-HTP in mice", "assay_type": "in vivo, mouse", "conditions": "i.p., data not shown"}, "[4]": {"system": "rats trained to distinguish DOM from vehicle", "conditions": "cited from earlier work"}, "5-HT2A-KO mice": {"system": "5-HT2A-KO mice", "assay": "Head-twitch response", "assay_type": "in vivo, mouse", "conditions": "5 mg/kg, first 30 min postinjection", "method_in_brief": "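Adult (8–16 weeks) male 5-HT2A-KO mice rederived from 129sv (F5), from the authors' colony. After 30 min of chamber habituation for baseline, mice were dosed and followed 90 min by magnetometer. HTR counts were automated with minor visual checking and summed over the first 30 min post-injection, then compared with vehicle by one-way ANOVA with Bonferroni post hoc; n = 5–12.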"}, "5-HT2AR [5]": {"system": "5-HT2AR", "assay": "IP1 accumulation in vivo", "set-up": "species or system mouse", "method_in_brief": "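Male C57BL/6 mice, 10 weeks old, received LiCl 200 mg/kg and returned home 30 min before treatment; co-administered antagonist was given in the same solution. Mice were decapitated 60 min later, and frontal cortex and posterior cerebellum were frozen at −80 °C. Tissue was bead-lysed at 4 °C in kit buffer with 50 mM LiCl and centrifuged at 17 000g. HTRF was read in duplicate; inverted 615/665 ratio, cortex/cerebellum fold-change; n = 3/group.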"}, "5-HT2AR [6]": {"target": "T1, 5-HT2AR", "assay": "IP1 accumulation in vitro", "assay_type": "cell-based", "conditions": "single concentration, 30 min at 37 °C"}, "5-HT2AR [7]": {"target": "T1, 5-HT2AR", "assay_type": "binding", "remark": "listed apart in the source"}, "c-fos, egr-1, egr-2 [8]": {"system": "c-fos, egr-1, egr-2", "assay": "Immediate early gene expression in somatosensory cortex, wild-type mice", "assay_type": "in vivo, mouse", "conditions": "5 mg/kg, 60 min, wild-type 129S6/SvEv"}, "5-HT2AR [9]": {"target": "5-HT2AR", "assay": "[3H]ketanserin binding displacement, mouse frontal cortex membranes", "conditions": "5 nM [3H]ketanserin"}, "c-fos, egr-1, egr-2 [10]": {"system": "c-fos, egr-1, egr-2", "assay": "Immediate early gene expression in somatosensory cortex, 5-HT2AR-KO mice", "assay_type": "in vivo, mouse", "conditions": "5 mg/kg, 60 min, 5-HT2AR-KO littermates", "method_in_brief": "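Adult (10–20 weeks) 129S6/SvEv 5-HT2AR-KO mice, born to Htr2a± heterozygote breeders. Somatosensory cortex was taken 60 min after 5 mg/kg test compound or vehicle, and c-fos, egr-1 and egr-2 expression was measured alongside a housekeeping gene; n = 5.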"}, "mice [11]": {"system": "mice", "assay": "Quantification of feces", "assay_type": "in vivo, mouse", "method_in_brief": "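Mice habituated to the monitoring chambers and to i.p. injections were acclimated 30 min, then injected i.p. with drug(s) or saline vehicle at 10 μL/g. Feces were counted over the first 30 min; pellets present before or immediately after injection were excluded. n = 9; two-way ANOVA with Bonferroni post hoc.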"}}, "note": "Where two headings read alike, the source gives them in different places.", "data": [{"molecule": "COc1ccccc1N1CCN(CCN(C(=O)C2CCCCC2)c2ccccn2)CC1.O=C(O)/C=C\\C(=O)O", "note": "[WAY100635, N-[2-[4-(2-methoxyphenyl)-1-piperazinyl]ethyl]-N-2-pyridinylcyclohexanecarboxamide maleate]", "values": [{"measurement": "effect of antagonist pretreatment on HTR in mice administered 1-NP or 2-NP", "setting": "C57BL/6 wild-type mice", "result": "did not significantly affect HTR"}]}, {"molecule": "c1ccc2c(N3CCNCC3)nccc2c1", "note": "[isoquipazine, 1-(piperazin-1-yl)isoquinoline]", "values": [{"measurement": "Ki", "setting": "5-HT2AR [1]", "result": 3.8, "unit": "µM"}, {"measurement": "HTR counts vs vehicle", "setting": "C57BL/6 wild-type mice", "result": "Neither isoquipazine nor 1-NP produced changes in HTR counts"}, {"measurement": "IC50", "setting": "5-HT2AR [2]", "result": 24.7, "unit": "µM"}]}, {"molecule": "c1ccc2c(N3CCNCC3)cccc2c1", "note": "[1-NP, 1-(naphthalen-1-yl)piperazine]", "values": [{"measurement": "Ki", "setting": "5-HT2AR [1]", "result": 0.1, "unit": "µM"}, {"measurement": "HTR counts vs vehicle", "setting": "C57BL/6 wild-type mice", "result": "Neither isoquipazine nor 1-NP produced changes in HTR counts"}, {"measurement": "HTR dose-response", "setting": "C57BL/6 wild-type mice; i.p.", "result": "apparent suppression of HTR counts at all tested doses"}]}, {"molecule": "N[C@@H](Cc1c[nH]c2ccc(O)cc12)C(=O)O", "note": "[5-HTP, 5-hydroxytryptophan]", "values": [{"measurement": "GI effect", "setting": "mice [3]", "result": "produced diarrhea"}]}, {"molecule": "c1ccc2cc(N3CCNCC3)ccc2c1", "note": "[2-NP, 1-(naphthalen-2-yl)piperazine]", "values": [{"measurement": "Ki", "setting": "5-HT2AR [1]", "result": 0.724, "unit": "µM"}, {"measurement": "generalization for the DOM stimulus", "setting": "[4]", "result": "full generalization"}, {"measurement": "HTR counts vs vehicle", "setting": "C57BL/6 wild-type mice", "result": "increase in HTR that differed statistically from vehicle"}, {"measurement": "ED50", "setting": "C57BL/6 wild-type mice; Mus musculus, ip, read-out: ED50 (HTR)", "result": "0.42 ± 0.2", "unit": "mg/kg"}, {"measurement": "HTR dose-response", "setting": "C57BL/6 wild-type mice; i.p.", "result": "dose-dependent"}, {"measurement": "HTR vs vehicle in 5-HT2AR-KO mice", "setting": "5-HT2A-KO mice", "result": "did not differ"}, {"measurement": "EC50", "setting": "5-HT2AR [2]", "result": 0.15, "unit": "µM"}, {"measurement": "Emax", "setting": "5-HT2AR [2]", "result": 48.9, "unit": "%"}]}, {"molecule": "COc1cccc([C@H](O)C2CCN(CCc3ccc(F)cc3)CC2)c1OC", "note": "[M100907, (R)-(+)-α-(2,3-dimethoxyphenyl)-1-[2-(4-fluorophenyl)ethyl]-4-pipidinemethanol]", "values": [{"measurement": "effect on quipazine-induced IP1 accumulation in vivo", "setting": "5-HT2AR [5]; M100907 0.1 mg/kg with quipazine 5 mg/kg", "result": "successfully blocked"}]}, {"molecule": "c1ccc2nc(N3CCNCC3)ccc2c1", "note": "[quipazine, 2-(piperazin-1-yl)quinoline]", "values": [{"measurement": "IP1 accumulation (in words)", "setting": "5-HT2AR [6]", "result": "robust increase of IP1 accumulation"}, {"measurement": "Ki", "setting": "5-HT2AR [7]", "result": 5.13, "unit": "µM"}, {"measurement": "IP1 accumulation in frontal cortex vs vehicle", "setting": "5-HT2AR [5]; 5 mg/kg, LiCl 200 mg/kg pretreatment, 60 min", "result": "greater accumulation of IP1"}, {"measurement": "cortical expression of c-fos, egr-1 and egr-2", "setting": "c-fos, egr-1, egr-2 [8]", "result": "exhibited changes in the cortical expression of c-fos, egr-1, and egr-2"}, {"measurement": "Ki", "setting": "5-HT2AR [1]", "result": 20, "unit": "µM"}, {"measurement": "pKi", "setting": "5-HT2AR [9]", "result": "5.601 ± 0.16"}, {"measurement": "changes in c-fos, egr-1 and egr-2 expression", "setting": "c-fos, egr-1, egr-2 [10]", "result": "not observed"}, {"measurement": "effect on feces count", "setting": "mice [11]; quipazine 5 mg/kg, first 30 min", "result": "feces count increase"}, {"measurement": "effect on HTR counts", "setting": "C57BL/6 wild-type mice; different doses, i.p., 90 min recording", "result": "robust and long-lasting increase on HTR counts"}, {"measurement": "duration of HTR increase", "setting": "C57BL/6 wild-type mice; highest doses evaluated", "result": "over 90 min"}, {"measurement": "time of peak of HTR increase post injection", "setting": "C57BL/6 wild-type mice; i.p.", "result": "≤ 30", "unit": "min"}, {"measurement": "HTR vs vehicle in 5-HT2AR-KO mice", "setting": "5-HT2A-KO mice", "result": "did not differ"}, {"measurement": "EC50", "setting": "5-HT2AR [2]", "result": 7.26, "unit": "µM"}, {"measurement": "Emax", "setting": "5-HT2AR [2]", "result": 44.3, "unit": "%"}]}, {"molecule": "6-chloro-2,3-dihydro-5-methyl-N-[6-[(2-methyl-3-pyridinyl)oxy]-3-pyridinyl]-1H-indole-1-carboxyamide dihydrochloride [SB-242084]", "values": [{"measurement": "effect of antagonist pretreatment on HTR in mice administered 1-NP or 2-NP", "setting": "C57BL/6 wild-type mice", "result": "did not significantly affect HTR"}]}, {"molecule": "Cc1nccn1CC1CCc2c(c3ccccc3n2C)C1=O", "note": "(stereo not drawn) [ondansetron, 1,2,3,9-tetrahydro-9-methyl-3-[(2-methyl-1H-imidazol-1-yl)methyl]-4H-carbazol-4-one]", "values": [{"measurement": "effect on quipazine-induced feces count increase", "setting": "mice [11]; ondansetron 1 mg/kg with quipazine 5 mg/kg, 30 min following cotreatment", "result": "successfully reduced"}]}]}
